# Assay results as given in ChEMBL document CHEMBL4689842, “EUbOPEN Chemogenomics Library wave 1” (2021).
# Test system: Fibroblast
# Experiment: Multiplex assay against human fibroblast
# Assay type: toxicity, cell-based
# Procedure, shortened: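 Cells were classed with CellPathfinder machine-learning gating, first as Hoechst high-intensity objects or normal cells, then (normal cells) as healthy, pyknosed or fragmented nuclei, and finally (pyknosed cells) as mitotic or apoptotic. Staining of live cells at seeding used Hoechst33342, BioTracker Green Microtubule Cytoskeleton Dye, MitoTracker Red and Annexin V Alexa Fluor 680, with imaging on a CQ1 microscope at 37°C and 5% CO2 after compound addition. Tubulin, mitochondrial-mass and membrane-permeability phenotypes are per cents of healthy-nucleus cells.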
# [1] = 12 h, 1 µM, compound concentration 1 uM, replicate 1
# [2] = 12 h, 1 µM, compound concentration 1 uM, replicate 2
# [3] = 12 h, 10 µM, compound concentration 10 uM, replicate 1
# [4] = 12 h, 10 µM, compound concentration 10 uM, replicate 2
# [5] = 24 h, 1 µM, compound concentration 1 uM, replicate 1
# [6] = 24 h, 1 µM, compound concentration 1 uM, replicate 2
# [7] = 24 h, 10 µM, compound concentration 10 uM, replicate 1
# [8] = 24 h, 10 µM, compound concentration 10 uM, replicate 2
# [9] = 48 h, 1 µM, compound concentration 1 uM, replicate 1
# [10] = 48 h, 1 µM, compound concentration 1 uM, replicate 2
# [11] = 48 h, 10 µM, compound concentration 10 uM, replicate 1
# [12] = 48 h, 10 µM, compound concentration 10 uM, replicate 2
smiles,measurement,setting,value
CN1C2CCC1CC(OC(c1ccc(F)cc1)c1ccc(F)cc1)C2.Cl (centres undefined),Population Apoptotic (%),[1],53%
same,Population Fragmented Nuclei (%),[1],26%
same,Population Healthy Nuclei (%),[1],45%
same,Population Hoechst High Intensity Objects (%),[1],12%
same,Population Membrane Permeable-Phenotype (%),[1],21%
same,Population Mitochondria Different-Phenotype (%),[1],11%
same,Population Mitotic Cells (%),[1],46%
same,Population Normal (%),[1],87%
same,Population Pyknosed Nuclei (%),[1],27%
same,Population Tubulin-Different-Phenotype (%),[1],52%
same,Total Cell Count,[1],106
same,Population Apoptotic (%),[2],100%
same,Population Fragmented Nuclei (%),[2],5%
same,Population Healthy Nuclei (%),[2],92%
same,Population Hoechst High Intensity Objects (%),[2],2%
same,Population Membrane Permeable-Phenotype (%),[2],3%
same,Population Mitochondria Different-Phenotype (%),[2],4%
same,Population Mitotic Cells (%),[2],0%
same,Population Normal (%),[2],97%
same,Population Pyknosed Nuclei (%),[2],1%
same,Population Tubulin-Different-Phenotype (%),[2],8%
same,Total Cell Count,[2],69
same,Population Apoptotic (%),[3],64%
same,Population Fragmented Nuclei (%),[3],31%
same,Population Healthy Nuclei (%),[3],50%
same,Population Hoechst High Intensity Objects (%),[3],9%
same,Population Mitochondria Different-Phenotype (%),[3],37%
same,Population Mitotic Cells (%),[3],36%
same,Population Normal (%),[3],90%
same,Population Pyknosed Nuclei (%),[3],18%
same,Population Tubulin-Different-Phenotype (%),[3],68%
same,Total Cell Count,[3],148
same,Population Apoptotic (%),[4],80%
same,Population Fragmented Nuclei (%),[4],8%
same,Population Healthy Nuclei (%),[4],78%
same,Population Hoechst High Intensity Objects (%),[4],6%
same,Population Membrane Permeable-Phenotype (%),[4],10%
same,Population Mitochondria Different-Phenotype (%),[4],89%
same,Population Mitotic Cells (%),[4],20%
same,Population Normal (%),[4],93%
same,Population Pyknosed Nuclei (%),[4],13%
same,Population Tubulin-Different-Phenotype (%),[4],49%
same,Total Cell Count,[4],78
same,Population Apoptotic (%),[5],53%
same,Population Fragmented Nuclei (%),[5],24%
same,Population Healthy Nuclei (%),[5],58%
same,Population Hoechst High Intensity Objects (%),[5],13%
same,Population Membrane Permeable-Phenotype (%),[5],26%
same,Population Mitochondria Different-Phenotype (%),[5],4%
same,Population Mitotic Cells (%),[5],46%
same,Population Normal (%),[5],86%
same,Population Pyknosed Nuclei (%),[5],17%
same,Population Tubulin-Different-Phenotype (%),[5],58%
same,Total Cell Count,[5],99
same,Population Apoptotic (%),[6],20%
same,Population Fragmented Nuclei (%),[6],3%
same,Population Healthy Nuclei (%),[6],90%
same,Population Hoechst High Intensity Objects (%),[6],2%
same,Population Membrane Permeable-Phenotype (%),[6],4%
same,Population Mitotic Cells (%),[6],80%
same,Population Normal (%),[6],97%
same,Population Pyknosed Nuclei (%),[6],6%
same,Population Tubulin-Different-Phenotype (%),[6],8%
same,Total Cell Count,[6],82
same,Population Apoptotic (%),[7],38%
same,Population Fragmented Nuclei (%),[7],38%
same,Population Healthy Nuclei (%),[7],45%
same,Population Hoechst High Intensity Objects (%),[7],17%
same,Population Membrane Permeable-Phenotype (%),[7],15%
same,Population Mitochondria Different-Phenotype (%),[7],40%
same,Population Mitotic Cells (%),[7],61%
same,Population Normal (%),[7],82%
same,Population Pyknosed Nuclei (%),[7],15%
same,Population Tubulin-Different-Phenotype (%),[7],60%
same,Total Cell Count,[7],160
same,Population Apoptotic (%),[8],80%
same,Population Fragmented Nuclei (%),[8],16%
same,Population Healthy Nuclei (%),[8],64%
same,Population Hoechst High Intensity Objects (%),[8],3%
same,Population Membrane Permeable-Phenotype (%),[8],6%
same,Population Mitochondria Different-Phenotype (%),[8],78%
same,Population Mitotic Cells (%),[8],20%
same,Population Normal (%),[8],96%
same,Population Pyknosed Nuclei (%),[8],19%
same,Population Tubulin-Different-Phenotype (%),[8],25%
same,Total Cell Count,[8],107
same,Population Apoptotic (%),[9],28%
same,Population Fragmented Nuclei (%),[9],34%
same,Population Healthy Nuclei (%),[9],52%
same,Population Hoechst High Intensity Objects (%),[9],13%
same,Population Membrane Permeable-Phenotype (%),[9],22%
same,Population Mitochondria Different-Phenotype (%),[9],1%
same,Population Mitotic Cells (%),[9],71%
same,Population Normal (%),[9],86%
same,Population Pyknosed Nuclei (%),[9],12%
same,Population Tubulin-Different-Phenotype (%),[9],45%
same,Total Cell Count,[9],126
same,Population Apoptotic (%),[10],0%
same,Population Healthy Nuclei (%),[10],64%
same,Population Hoechst High Intensity Objects (%),[10],11%
same,Population Membrane Permeable-Phenotype (%),[10],9%
same,Population Mitochondria Different-Phenotype (%),[10],6%
same,Population Mitotic Cells (%),[10],100%
same,Population Normal (%),[10],88%
same,Population Pyknosed Nuclei (%),[10],0%
same,Population Tubulin-Different-Phenotype (%),[10],47%
same,Total Cell Count,[10],127
same,Population Apoptotic (%),[11],80%
same,Population Fragmented Nuclei (%),[11],47%
same,Population Healthy Nuclei (%),[11],45%
same,Population Hoechst High Intensity Objects (%),[11],25%
same,Population Membrane Permeable-Phenotype (%),[11],9%
same,Population Mitochondria Different-Phenotype (%),[11],27%
same,Population Mitotic Cells (%),[11],20%
same,Population Normal (%),[11],74%
same,Population Pyknosed Nuclei (%),[11],7%
same,Population Tubulin-Different-Phenotype (%),[11],78%
same,Total Cell Count,[11],191
same,Population Apoptotic (%),[12],100%
same,Population Fragmented Nuclei (%),[12],64%
same,Population Healthy Nuclei (%),[12],35%
same,Population Hoechst High Intensity Objects (%),[12],16%
same,Population Membrane Permeable-Phenotype (%),[12],11%
same,Population Mitochondria Different-Phenotype (%),[12],18%
same,Population Mitotic Cells (%),[12],0%
same,Population Normal (%),[12],83%
same,Population Pyknosed Nuclei (%),[12],0%
same,Population Tubulin-Different-Phenotype (%),[12],79%
same,Total Cell Count,[12],259
